Assay results collected from several papers.
Protocols differ between the studies behind these lines. Values after ≈ are worked out from the molar mass of the structure shown.

| SMILES | target or system | assay | test system | conditions | endpoint | value |
| --- | --- | --- | --- | --- | --- | --- |
| CC(C)C(=O)OCc1cc2[nH]c(=S)n(Cc3cncc(C(N)=S)c3)c(=O)c2cc1Cl | Mycobacterium tuberculosis | microbial growth | H37RV | – | MIC90 | 18 µM (≈ 8.33 µg/mL) |
| Cc1cc(F)cc(C)c1NC(=N)CC(O)c1cc2c(F)cc(F)cc2c2cc(C(F)(F)F)ccc12 (stereo not drawn) | HepG2 | cell growth or viability, neutral red | – | 24 h | IC50 | 6.3 µM |
| COc1ccc(-c2cc(C(F)(F)F)c3c(N)c(C(=O)Nc4c(C)cccc4C)sc3n2)cc1 | HepG2 | cell growth or viability | – | 72 h | IC50 | > 100 µM |
| NC(=O)c1cncc(Cn2c(=S)[nH]c3cc(CO)c(Cl)cc3c2=O)c1 | Mycobacterium tuberculosis | microbial growth | H37RV | – | MIC90 | 17.2 µM (≈ 6.48 µg/mL) |
| COC1CN(C(=O)c2sc3ncccc3c2N)C1 | HepG2 | cell growth or viability | – | 72 h | IC50 | > 100 µM |
| N=C(CC(O)c1cc2c(F)cc(F)cc2c2cc(C(F)(F)F)ccc12)N1CCC(F)(F)CC1 (stereo not drawn) | HepG2 | cell growth or viability, neutral red | – | 24 h | IC50 | 15.7 µM |
| O=C(Nc1ccc(Cl)cc1)Nc1cccc(-c2cn(Cc3ccc(Br)cc3)nn2)c1 | Huh-7 | cell growth or viability, CCK-8 | – | 50 µM, 72 h | viability | 13.1% |
| COc1ccc(-c2cc(C(F)(F)F)c3c(N)c(C(=O)N4CCCCC4)sc3n2)cc1 | HepG2 | cell growth or viability | – | 72 h | IC50 | > 100 µM |
| N#Cc1ccc(NC(=N)CC(O)c2cc3c(F)cc(F)cc3c3cc(C(F)(F)F)ccc23)cc1 (stereo not drawn) | HepG2 | cell growth or viability, neutral red | – | 24 h | IC50 | > 25 µM |
| CC(C)C(=O)OCc1cc2[nH]c(=S)n(Cc3cncc(C#N)c3)c(=O)c2cc1Cl | Mycobacterium tuberculosis | microbial growth | H37RV | – | MIC90 | 5.52 µM (≈ 2.37 µg/mL) |
| COc1ccc(-c2cc(C(F)(F)F)c3c(N)c(C(=O)Nc4cccc(C)c4C)sc3n2)cc1OC | Mycobacterium tuberculosis | microbial growth | H37RV | – | IC50 | > 100 µM |
| N#Cc1cc2[nH]c(=S)n(Cc3cccnc3)c(=O)c2cc1Cl | Mycobacterium tuberculosis | microbial growth | H37RV | – | MIC90 | > 100 µM |
| N=C(CC(O)c1cc2c(F)cc(F)cc2c2cc(C(F)(F)F)ccc12)NCc1ccc(F)cc1 (stereo not drawn) | HepG2 | cell growth or viability, neutral red | – | 24 h | IC50 | 7.2 µM |
| O=c1[nH]c2cc(CO)c(Cl)cc2c(=O)n1Cc1cccnc1 | Mycobacterium tuberculosis | microbial growth | H37RV | – | MIC90 | > 100 µM |
| COc1ccc(-c2cc(C(F)(F)F)c3c(N)c(C(=O)NC4COC4)sc3n2)cc1 | HepG2 | cell growth or viability | – | 72 h | IC50 | > 100 µM |
